pIC50: −log10 of the molar value. The source made the active and inactive calls. No cut-off for these calls is given here.
Columns and labels:
NCI-H2228 [1] = test: Induction of apoptosis in human NCI-H2228 cells assessed as necrotic cells at 50 nM measured after 48 hrs by Annexin V-FITC/PI staining based flow cytometry assay (reference value: 2.88%); type: functional
Procedure, shortened: (§1)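 After 24 h or 48 h exposure (5, 25, 50 nM; DMSO 0.01% control), NCI-H2228 cells were harvested, double-stained with Annexin V-FITC and PI and run on flow cytometry. Stage percentages quantified by software; three experiments, representative shown.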

BaF3 = test: Antiproliferative activity against mouse BaF3 cells overexpressing ALK assessed as inhibition of cell proliferation measured by CCK8 assay; type: functional, cell-based
Procedure, shortened: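 Cell proliferation inhibition; IC50 given as mean ± SD of three independent experiments.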

NCI-H2228 [2] = test: Cell cycle arrest in human NCI-H2228 cells assessed as accumulation of cells in S phase at 20 nM measured after 48 hrs by PI staining based flow cytometry method (reference value: 30%); type: functional
Procedure, shortened: (§2)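 NCI-H2228 cells exposed to 20 nM for 0, 12, 24 or 48 h, stained with PI and analysed by flow cytometry for G0/G1, S and G2/M fractions. Phase percentages quantified by analysis software; three independent experiments, representative run shown.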

NCI-H2228 [3] = test: Induction of apoptosis in human NCI-H2228 cells assessed as late apoptotic cells at 5 nM measured after 48 hrs by Annexin V-FITC/PI staining based flow cytometry assay (reference value: 0.23%); type: functional; procedure, shortened: as §1
NCI-H2228 [4] = test: Induction of apoptosis in human NCI-H2228 cells assessed as necrotic cells at 25 nM measured after 24 hrs by Annexin V-FITC/PI staining based flow cytometry assay (reference value: 0.21%); type: functional; procedure, shortened: as §1
NCI-H2228 [5] = test: Induction of apoptosis in human NCI-H2228 cells assessed as late apoptotic cells at 50 nM measured after 48 hrs by Annexin V-FITC/PI staining based flow cytometry assay (reference value: 0.23%); type: functional; procedure, shortened: as §1
NCI-H2228 [6] = test: Induction of apoptosis in human NCI-H2228 cells assessed as late apoptotic cells at 50 nM measured after 24 hrs by Annexin V-FITC/PI staining based flow cytometry assay (reference value: 2.02%); type: functional; procedure, shortened: as §1
NCI-H2228 [7] = test: Cell cycle arrest in human NCI-H2228 cells assessed as accumulation of cells in S phase at 20 nM measured after 12 hrs by PI staining based flow cytometry method (reference value: 30%); type: functional; procedure, shortened: as §2
NCI-H2228 [8] = test: Induction of apoptosis in human NCI-H2228 cells assessed as early apoptotic cells at 25 nM measured after 48 hrs by Annexin V-FITC/PI staining based flow cytometry assay (reference value: 1.58%); type: functional; procedure, shortened: as §1
NCI-H2228 [9] = test: Induction of apoptosis in human NCI-H2228 cells assessed as necrotic cells at 25 nM measured after 48 hrs by Annexin V-FITC/PI staining based flow cytometry assay (reference value: 2.88%); type: functional; procedure, shortened: as §1
NCI-H2228 [10] = test: Induction of apoptosis in human NCI-H2228 cells assessed as induction of mitochondrial membrane potential collapse at 5 to 50 nM measured after 24 hrs by JC-1 probe based flourescence microscopy; type: functional, cell-based; conditions: dose 5-50 nM
Procedure, shortened: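 JC-1 read of mitochondrial membrane potential: NCI-H2228 cells given 5, 25 or 50 nM, or DMSO 0.01%, for 24 h, then probe-loaded 30 min and viewed by fluorescence microscopy for red aggregate versus green monomer signal. Three experiments.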

NCI-H2228 [11] = test: Cell cycle arrest in human NCI-H2228 cells assessed as accumulation of cells in S phase at 20 nM measured after 24 hrs by PI staining based flow cytometry method (reference value: 30%); type: functional; procedure, shortened: as §2
NCI-H2228 [12] = test: Induction of apoptosis in human NCI-H2228 cells assessed as nuclear pyknosis at 5 to 50 nM measured after 48 hrs by Hoechst 33342 staining based flourescence microscopy method; type: functional, cell-based; conditions: dose 5-50 nM
Procedure, shortened: (§3)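 Nuclear morphology: NCI-H2228 cells treated 48 h at 5, 25 and 50 nM, stained with Hoechst 33342, imaged on an inverted fluorescence microscope. Performed three times, representative images shown.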

NCI-H2228 [13] = test: Induction of apoptosis in human NCI-H2228 cells assessed as late apoptotic cells at 25 nM measured after 48 hrs by Annexin V-FITC/PI staining based flow cytometry assay (reference value: 0.23%); type: functional; procedure, shortened: as §1
NCI-H2228 [14] = test: Cell cycle arrest in human NCI-H2228 cells assessed as downregulation of CDK4 protein expression at 20 nM measured after 12 to 48 hrs by western blot assay; type: functional, cell-based; conditions: time 12-48 hrs
Procedure, shortened: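 Western blot of cell-cycle regulatory proteins in NCI-H2228 cells held at 20 nM for 0, 12, 24 or 48 h. Performed three times, representative blot shown.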

NCI-H2228 [15] = test: Cell cycle arrest in human NCI-H2228 cells assessed as accumulation of cells in G2/M phase at 20 nM measured after 24 hrs by PI staining based flow cytometry method (reference value: 2.23%); type: functional; procedure, shortened: as §2
NCI-H2228 [16] = test: Cell cycle arrest in human NCI-H2228 cells assessed as accumulation of cells in G2/M phase at 20 nM measured after 12 hrs by PI staining based flow cytometry method (reference value: 2.23%); type: functional; procedure, shortened: as §2
NCI-H2228 [17] = test: Cell cycle arrest in human NCI-H2228 cells assessed as accumulation of cells in G1 phase at 20 nM measured after 24 hrs by PI staining based flow cytometry method (reference value: 67.77%); type: functional; procedure, shortened: as §2
NCI-H2228 [18] = test: Cell cycle arrest in human NCI-H2228 cells assessed as accumulation of cells in G2/M phase at 20 nM measured after 48 hrs by PI staining based flow cytometry method (reference value: 2.23%); type: functional; procedure, shortened: as §2
NCI-H2228 [19] = test: Induction of apoptosis in human NCI-H2228 cells assessed as nuclear fragmentation at 5 to 50 nM measured after 48 hrs by Hoechst 33342 staining based flourescence microscopy method; type: functional, cell-based; conditions: dose 5-50 nM; procedure, shortened: as §3
NCI-H2228 [20] = test: Inhibition of cell migration in human NCI-H2228 cells assessed as reduction in wound closure at 25 nM measured after 12 to 24 hrs by wound healing assay based phase contrast microscopy method; type: functional; conditions: time 12-24 hrs
Procedure, shortened: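 Wound-closure migration: NCI-H2228 cells kept in 1640 medium containing compound for 12 h or 24 h, photographed by phase contrast microscopy (4× objective); untreated control for comparison. Three experiments.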

NCI-H2228 [21] = test: Induction of apoptosis in human NCI-H2228 cells assessed as early apoptotic cells at 5 nM measured after 48 hrs by Annexin V-FITC/PI staining based flow cytometry assay (reference value: 1.58%); type: functional; procedure, shortened: as §1
NCI-H2228 [22] = test: Induction of apoptosis in human NCI-H2228 cells assessed as late apoptotic cells at 5 nM measured after 24 hrs by Annexin V-FITC/PI staining based flow cytometry assay (reference value: 2.02%); type: functional; procedure, shortened: as §1
NCI-H2228 [23] = test: Induction of apoptosis in human NCI-H2228 cells assessed as viable cells at 25 nM measured after 24 hrs by Annexin V-FITC/PI staining based flow cytometry assay (reference value: 95.6%); type: functional; conditions: read-out: Activity; procedure, shortened: as §1
NCI-H2228 [24] = test: Induction of apoptosis in human NCI-H2228 cells assessed as necrotic cells at 5 nM measured after 48 hrs by Annexin V-FITC/PI staining based flow cytometry assay (reference value: 2.88%); type: functional; procedure, shortened: as §1
NCI-H2228 [25] = test: Induction of apoptosis in human NCI-H2228 cells assessed as viable cells at 50 nM measured after 24 hrs by Annexin V-FITC/PI staining based flow cytometry assay (reference value: 95.6%); type: functional; conditions: read-out: Activity; procedure, shortened: as §1

## CCC(=O)Nc1cc(Nc2ncc(Cl)c(Nc3ccc(F)cc3[S+]([O-])CC)n2)c(OC)cc1N1CCN(C)CC1 (stereo unspecified)
NCI-H2228 [1]
  Activity: 4.55%
BaF3
  pIC50: 8.09
NCI-H2228 [2]
  Activity: 10.1%
NCI-H2228 [3]
  Activity: 14.1%
NCI-H2228 [4]
  Activity: 0.17%
NCI-H2228 [5]
  Activity: 77.5%
NCI-H2228 [6]
  Activity: 5.14%
NCI-H2228 [7]
  Activity: 20.22%
NCI-H2228 [8]
  Activity: 19.9%
NCI-H2228 [9]
  Activity: 0.22%
NCI-H2228 [10]
  Activity: Active
NCI-H2228 [11]
  Activity: 10.21%
NCI-H2228 [12]
  Activity: Active
NCI-H2228 [13]
  Activity: 37.1%
NCI-H2228 [14]
  Activity: Active
NCI-H2228 [15]
  Activity: 7.16%
NCI-H2228 [16]
  Activity: 8.55%
NCI-H2228 [17]
  Activity: 82.13%
NCI-H2228 [18]
  Activity: 3.41%
NCI-H2228 [19]
  Activity: Active
NCI-H2228 [20]
  Activity: Active
NCI-H2228 [21]
  Activity: 8.19%
NCI-H2228 [22]
  Activity: 7.02%
NCI-H2228 [23]
  viability at 0.025 µM: 76.3%
NCI-H2228 [24]
  Activity: 0.69%
NCI-H2228 [25]
  viability at 0.05 µM: 76.1%

Source: ChEMBL document CHEMBL4823286, “Synthesis and evaluation of novel 2,4-diaminopyrimidines bearing a sulfoxide moiety as anaplastic lymphoma kinase (ALK) inhibition agents” (Bioorg Med Chem Lett, 2021)
